Reference: ChEMBL document CHEMBL5030506 (J Med Chem, 2021)
Calls of active or inactive are those of the source.

Assays:
[1] = target: Protein arginine N-methyltransferase 6 (Homo sapiens, UniProt Q96LA8); experiment: Inhibition of PRMT6 (unknown origin)
[2] = target: Histone-lysine N-methyltransferase SETD7 (Homo sapiens) (UniProt Q8WTS6); experiment: Inhibition of SETD7 (unknown origin) at 1 to 10 uM; conditions: dose 1-10 µM
Outline: (§1)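 Part of a 33-methyltransferase selectivity panel covering 8 PRMTs, 21 PKMTs, 3 DNMTs and 1 RNA methyltransferase. Each compound was tested at 1 μM and at 10 μM, with n = 3.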

[3] = target: Histone-lysine N-methyltransferase SETD2 (Homo sapiens) (UniProt Q9BYW2); experiment: Inhibition of SETD2 (unknown origin) at 1 to 10 uM; conditions: dose 1-10 µM; outline: as §1
[4] = target: Histone-lysine N-methyltransferase, H3 lysine-79 specific (Homo sapiens) (UniProt Q8TEK3); experiment: Inhibition of DOT1L (unknown origin) at 1 to 10 uM; conditions: dose 1-10 µM; outline: as §1
[5] = target: Histone-lysine N-methyltransferase ASH1L (Homo sapiens) (UniProt Q9NR48); experiment: Inhibition of ASH1L (unknown origin) at 1 to 10 uM; conditions: dose 1-10 µM; outline: as §1
MCF7 = experiment: Cytotoxicity against MCF7 cells at up to 10 uM measured after 3 days by CCK8 assay; type: cell-based; conditions: human, mcf7, 72 h, time 3 day
Outline: (§2)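 Cells (1 × 10^4 per well) were seeded and, after 24 h, exposed for 3 days to serially diluted compound starting at 10 μM. CCK-8 (WST-8) reagent was then added for 4 h at 37 °C, and absorbance was read at 450 nm. Values are the average ± SD of three replicate experiments.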

PNT2 = experiment: Cytotoxicity against PNT2 cells at up to 10 uM measured after 3 days by CCK8 assay; type: cell-based; conditions: human, pnt2, 72 h, time 3 day; outline: as §2
[6] = target: Histone-lysine N-methyltransferase NSD2 (Homo sapiens) (UniProt O96028); experiment: Inhibition of NSD2 (unknown origin) at 1 to 10 uM; conditions: dose 1-10 µM; outline: as §1
[7] = target: Histone-arginine methyltransferase CARM1 (Homo sapiens) (UniProt Q86X55); experiment: Inhibition of PRMT4 (unknown origin) at 1 to 10 uM; conditions: dose 1-10 µM; outline: as §1
[8] = target: Protein arginine N-methyltransferase 7 (Homo sapiens) (UniProt Q9NVM4); experiment: Inhibition of PRMT7 (unknown origin) at 1 to 10 uM; conditions: dose 1-10 µM; outline: as §1
[9] = target: Histone-lysine N-methyltransferase, H3 lysine-36 specific (Homo sapiens) (UniProt Q96L73); experiment: Inhibition of NSD1 (unknown origin) at 1 to 10 uM; conditions: dose 1-10 µM; outline: as §1
[10] = target: Histone-lysine N-methyltransferase 2C (Homo sapiens) (UniProt Q8NEZ4); experiment: Inhibition of MLL3 (unknown origin) at 1 to 10 uM; conditions: dose 1-10 µM; outline: as §1
[11] = target: Histone-lysine N-methyltransferase KMT5C (Homo sapiens) (UniProt Q86Y97); experiment: Inhibition of SUV420H2 (unknown origin) at 1 to 10 uM; conditions: dose 1-10 µM; outline: as §1
[12] = target: DNA (cytosine-5)-methyltransferase 3A (Homo sapiens) (UniProt Q9Y6K1); experiment: Inhibition of DNMT3A (unknown origin) at 1 to 10 uM; conditions: dose 1-10 µM; outline: as §1
[13] = target: Histone-lysine N-methyltransferase 2A (Homo sapiens) (UniProt Q03164); experiment: Inhibition of MLL1 (unknown origin) at 1 to 10 uM; conditions: dose 1-10 µM; outline: as §1
Sequence of Histone-lysine N-methyltransferase 2A (Homo sapiens) (Q03164 1-2718 limits assumed): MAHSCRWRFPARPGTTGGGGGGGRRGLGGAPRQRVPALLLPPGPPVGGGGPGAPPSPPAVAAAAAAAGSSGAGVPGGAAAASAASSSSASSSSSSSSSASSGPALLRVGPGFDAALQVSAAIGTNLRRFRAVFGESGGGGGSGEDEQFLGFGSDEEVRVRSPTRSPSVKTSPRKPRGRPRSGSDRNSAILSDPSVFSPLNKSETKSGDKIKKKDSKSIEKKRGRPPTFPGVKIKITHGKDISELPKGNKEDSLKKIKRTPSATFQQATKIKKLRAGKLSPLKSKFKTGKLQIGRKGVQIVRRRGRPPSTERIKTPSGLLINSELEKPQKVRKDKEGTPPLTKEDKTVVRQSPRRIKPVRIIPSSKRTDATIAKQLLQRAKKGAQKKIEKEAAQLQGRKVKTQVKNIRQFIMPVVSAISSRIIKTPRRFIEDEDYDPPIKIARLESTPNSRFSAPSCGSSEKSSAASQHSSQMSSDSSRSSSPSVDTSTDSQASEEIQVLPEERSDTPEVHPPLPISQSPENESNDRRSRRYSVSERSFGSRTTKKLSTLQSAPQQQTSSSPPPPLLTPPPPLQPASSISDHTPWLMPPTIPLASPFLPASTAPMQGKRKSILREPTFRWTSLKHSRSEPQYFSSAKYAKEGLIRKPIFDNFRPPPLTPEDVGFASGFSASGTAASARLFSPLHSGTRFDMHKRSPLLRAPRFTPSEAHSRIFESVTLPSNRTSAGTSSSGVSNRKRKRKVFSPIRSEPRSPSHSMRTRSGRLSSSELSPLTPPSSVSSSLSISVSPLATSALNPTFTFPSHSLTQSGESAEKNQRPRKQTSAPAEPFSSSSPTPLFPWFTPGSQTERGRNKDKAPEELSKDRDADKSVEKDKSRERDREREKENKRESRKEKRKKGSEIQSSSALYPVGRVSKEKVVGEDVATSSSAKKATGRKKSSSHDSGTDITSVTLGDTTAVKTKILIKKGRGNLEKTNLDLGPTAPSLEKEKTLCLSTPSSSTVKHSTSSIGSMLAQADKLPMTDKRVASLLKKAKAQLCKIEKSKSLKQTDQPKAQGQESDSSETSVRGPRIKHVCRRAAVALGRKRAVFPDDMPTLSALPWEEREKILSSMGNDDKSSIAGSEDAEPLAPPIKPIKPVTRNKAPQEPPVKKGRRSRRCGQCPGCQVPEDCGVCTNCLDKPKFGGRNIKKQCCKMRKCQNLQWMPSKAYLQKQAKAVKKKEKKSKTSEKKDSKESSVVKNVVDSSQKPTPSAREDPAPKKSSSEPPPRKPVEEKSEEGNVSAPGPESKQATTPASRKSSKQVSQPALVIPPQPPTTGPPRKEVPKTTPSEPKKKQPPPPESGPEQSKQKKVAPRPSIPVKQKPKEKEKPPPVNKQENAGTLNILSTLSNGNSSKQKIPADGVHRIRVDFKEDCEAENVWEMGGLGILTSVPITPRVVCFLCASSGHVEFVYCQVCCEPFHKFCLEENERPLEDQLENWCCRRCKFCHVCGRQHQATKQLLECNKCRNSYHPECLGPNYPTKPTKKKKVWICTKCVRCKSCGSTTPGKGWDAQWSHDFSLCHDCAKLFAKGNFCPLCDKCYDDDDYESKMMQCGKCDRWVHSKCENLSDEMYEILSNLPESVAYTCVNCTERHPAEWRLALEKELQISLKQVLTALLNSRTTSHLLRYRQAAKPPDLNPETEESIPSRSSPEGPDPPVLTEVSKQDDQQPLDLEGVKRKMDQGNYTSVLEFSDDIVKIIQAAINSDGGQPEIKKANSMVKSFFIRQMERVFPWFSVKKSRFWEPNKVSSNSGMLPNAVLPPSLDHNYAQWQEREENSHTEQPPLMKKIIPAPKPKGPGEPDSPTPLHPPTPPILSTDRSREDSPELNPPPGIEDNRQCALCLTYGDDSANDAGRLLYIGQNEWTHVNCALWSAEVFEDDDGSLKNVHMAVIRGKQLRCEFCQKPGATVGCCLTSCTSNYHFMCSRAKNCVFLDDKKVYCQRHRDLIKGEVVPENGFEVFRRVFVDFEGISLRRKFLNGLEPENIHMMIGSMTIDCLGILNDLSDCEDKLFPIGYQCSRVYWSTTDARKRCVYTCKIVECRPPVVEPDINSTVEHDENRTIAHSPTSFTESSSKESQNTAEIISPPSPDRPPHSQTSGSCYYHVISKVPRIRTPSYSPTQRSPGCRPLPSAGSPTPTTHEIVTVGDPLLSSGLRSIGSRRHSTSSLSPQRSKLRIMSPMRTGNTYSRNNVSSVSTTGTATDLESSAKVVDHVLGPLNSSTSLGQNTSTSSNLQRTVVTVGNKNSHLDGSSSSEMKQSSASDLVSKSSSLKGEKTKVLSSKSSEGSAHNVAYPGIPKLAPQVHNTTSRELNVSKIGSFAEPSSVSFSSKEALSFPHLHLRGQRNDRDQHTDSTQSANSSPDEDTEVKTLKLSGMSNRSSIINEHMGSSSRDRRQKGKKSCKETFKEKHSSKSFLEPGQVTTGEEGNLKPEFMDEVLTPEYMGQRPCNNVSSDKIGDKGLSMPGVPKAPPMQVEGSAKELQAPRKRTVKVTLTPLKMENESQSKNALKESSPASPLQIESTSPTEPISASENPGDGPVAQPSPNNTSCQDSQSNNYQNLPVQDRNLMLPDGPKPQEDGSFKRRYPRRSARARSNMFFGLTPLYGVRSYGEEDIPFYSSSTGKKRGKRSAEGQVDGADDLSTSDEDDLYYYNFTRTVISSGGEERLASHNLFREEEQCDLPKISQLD
Sequence of Histone-lysine N-methyltransferase 2A (Homo sapiens) (Q03164 2719-3969 limits assumed): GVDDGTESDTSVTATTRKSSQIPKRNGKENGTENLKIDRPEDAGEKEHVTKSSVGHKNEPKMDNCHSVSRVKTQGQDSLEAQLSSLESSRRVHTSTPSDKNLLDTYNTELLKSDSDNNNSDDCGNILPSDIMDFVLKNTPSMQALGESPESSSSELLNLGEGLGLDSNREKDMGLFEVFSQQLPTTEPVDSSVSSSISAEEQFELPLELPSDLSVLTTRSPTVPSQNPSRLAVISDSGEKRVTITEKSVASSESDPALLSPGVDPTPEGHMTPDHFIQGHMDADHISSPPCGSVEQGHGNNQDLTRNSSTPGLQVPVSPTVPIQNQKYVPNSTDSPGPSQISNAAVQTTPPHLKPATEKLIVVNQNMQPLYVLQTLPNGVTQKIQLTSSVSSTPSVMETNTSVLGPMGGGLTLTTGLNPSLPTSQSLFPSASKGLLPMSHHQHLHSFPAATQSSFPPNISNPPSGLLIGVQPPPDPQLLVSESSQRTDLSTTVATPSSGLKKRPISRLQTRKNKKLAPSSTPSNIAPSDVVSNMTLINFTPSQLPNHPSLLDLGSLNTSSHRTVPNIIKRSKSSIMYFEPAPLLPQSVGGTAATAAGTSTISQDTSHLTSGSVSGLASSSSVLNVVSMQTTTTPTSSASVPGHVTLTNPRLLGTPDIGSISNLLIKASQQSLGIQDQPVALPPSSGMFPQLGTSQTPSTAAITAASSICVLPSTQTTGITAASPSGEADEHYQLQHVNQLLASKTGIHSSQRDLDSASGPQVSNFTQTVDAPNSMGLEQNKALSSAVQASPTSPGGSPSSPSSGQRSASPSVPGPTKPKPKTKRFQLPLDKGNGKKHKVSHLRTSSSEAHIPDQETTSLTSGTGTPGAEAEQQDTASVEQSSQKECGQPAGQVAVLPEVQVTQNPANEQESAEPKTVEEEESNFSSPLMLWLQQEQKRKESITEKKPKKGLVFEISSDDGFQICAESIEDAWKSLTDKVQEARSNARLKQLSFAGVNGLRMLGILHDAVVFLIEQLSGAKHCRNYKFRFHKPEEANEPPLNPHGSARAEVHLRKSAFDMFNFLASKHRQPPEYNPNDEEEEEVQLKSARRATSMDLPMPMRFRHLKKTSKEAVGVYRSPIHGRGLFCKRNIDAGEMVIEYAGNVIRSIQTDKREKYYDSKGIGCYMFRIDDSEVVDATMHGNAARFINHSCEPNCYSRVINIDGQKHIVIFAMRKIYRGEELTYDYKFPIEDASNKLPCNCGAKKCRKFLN

[14] = target: DNA (cytosine-5)-methyltransferase 1 (Homo sapiens) (UniProt P26358); experiment: Inhibition of DNMT1 (unknown origin) at 1 to 10 uM; conditions: dose 1-10 µM; outline: as §1
[15] = target: Protein arginine N-methyltransferase 3 (Homo sapiens) (UniProt O60678); experiment: Inhibition of PRMT3 (unknown origin) at 1 to 10 uM; conditions: dose 1-10 µM; outline: as §1
[16] = target: RNA 5'-monophosphate methyltransferase (Homo sapiens) (UniProt Q7Z5W3); experiment: Inhibition of BCDIN3D (unknown origin) at 1 to 10 uM; conditions: dose 1-10 µM; outline: as §1
Sequence of RNA 5'-monophosphate methyltransferase (Homo sapiens) (Q7Z5W3 whole entry): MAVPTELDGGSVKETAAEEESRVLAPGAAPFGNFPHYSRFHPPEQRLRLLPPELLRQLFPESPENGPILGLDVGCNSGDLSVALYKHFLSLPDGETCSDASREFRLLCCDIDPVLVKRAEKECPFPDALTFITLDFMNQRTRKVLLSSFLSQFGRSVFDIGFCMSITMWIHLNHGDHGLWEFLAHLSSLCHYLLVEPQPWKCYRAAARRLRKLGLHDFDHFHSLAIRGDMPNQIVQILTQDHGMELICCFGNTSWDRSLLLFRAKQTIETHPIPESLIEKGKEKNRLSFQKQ

[17] = target: Protein arginine N-methyltransferase 8 (Homo sapiens) (UniProt Q9NR22); experiment: Inhibition of PRMT8 (unknown origin) at 1 to 10 uM; conditions: dose 1-10 µM; outline: as §1
[18] = target: Protein arginine N-methyltransferase 9 (Homo sapiens) (UniProt Q6P2P2); experiment: Inhibition of PRMT9 (unknown origin) at 1 to 10 uM; conditions: dose 1-10 µM
[19] = target: Histone-lysine N-methyltransferase SETDB1 (Homo sapiens) (UniProt Q15047); experiment: Inhibition of SETDB1 (unknown origin) at 1 to 10 uM; conditions: dose 1-10 µM; outline: as §1
[20] = target: Histone-lysine N-methyltransferase SMYD3 (Homo sapiens) (UniProt Q9H7B4); experiment: Inhibition of SMYD3 (unknown origin) at 1 to 10 uM; conditions: dose 1-10 µM; outline: as §1
Sequence of Histone-lysine N-methyltransferase SMYD3 (Homo sapiens) (Q9H7B4 whole entry): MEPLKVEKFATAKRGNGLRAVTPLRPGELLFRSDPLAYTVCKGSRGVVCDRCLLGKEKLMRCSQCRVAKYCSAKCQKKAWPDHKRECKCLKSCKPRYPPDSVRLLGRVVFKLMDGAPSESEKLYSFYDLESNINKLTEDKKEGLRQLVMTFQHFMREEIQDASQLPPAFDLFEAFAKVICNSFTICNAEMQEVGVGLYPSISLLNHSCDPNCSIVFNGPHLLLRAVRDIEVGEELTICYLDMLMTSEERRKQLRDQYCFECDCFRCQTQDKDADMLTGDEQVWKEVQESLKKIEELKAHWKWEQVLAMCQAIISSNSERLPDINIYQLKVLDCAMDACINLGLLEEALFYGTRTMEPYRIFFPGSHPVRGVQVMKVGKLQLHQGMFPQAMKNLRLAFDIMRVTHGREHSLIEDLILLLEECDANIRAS

[21] = target: Histone-lysine N-methyltransferase EHMT2 (Homo sapiens) (UniProt Q96KQ7); experiment: Inhibition of G9a (unknown origin) at 1 to 10 uM; conditions: dose 1-10 µM; outline: as §1
[22] = target: DNA (cytosine-5)-methyltransferase 3B (Homo sapiens) (UniProt Q9UBC3); experiment: Inhibition of DNMT3B (unknown origin) at 1 to 10 uM; conditions: dose 1-10 µM; outline: as §1
[23] = target: Protein arginine N-methyltransferase 5 (Homo sapiens) (UniProt O14744); experiment: Inhibition of PRMT5 (unknown origin) at 1 to 10 uM; conditions: dose 1-10 µM; outline: as §1
[24] = target: Histone-lysine N-methyltransferase SUV39H1 (Homo sapiens) (UniProt O43463); experiment: Inhibition of SUV39H1 (unknown origin) at 1 to 10 uM; conditions: dose 1-10 µM; outline: as §1
[25] = target: Histone-lysine N-methyltransferase KMT5B (Homo sapiens) (UniProt Q4FZB7); experiment: Inhibition of SUV420H1 (unknown origin) at 1 to 10 uM; conditions: dose 1-10 µM; outline: as §1
[26] = target: Histone-lysine N-methyltransferase EZH2 (Homo sapiens) (UniProt Q15910); experiment: Inhibition of PRC2 (unknown origin) at 1 to 10 uM; conditions: dose 1-10 µM; outline: as §1
HEK-293T [27] = experiment: Cytotoxicity against HEK293T cells at 30 uM measured after 20 hrs by Western blot analysis; conditions: human
[28] = target: Protein arginine N-methyltransferase 1 (Homo sapiens) (UniProt Q99873); experiment: Inhibition of PRMT1 (unknown origin) at 1 to 10 uM; conditions: dose 1-10 µM; outline: as §1
[29] = target: Histone-lysine N-methyltransferase SUV39H2 (Homo sapiens) (UniProt Q9H5I1); experiment: Inhibition of SUV39H2 (unknown origin) at 1 to 10 uM; conditions: dose 1-10 µM; outline: as §1
[30] = target: Histone-lysine N-methyltransferase EHMT1 (Homo sapiens) (UniProt Q9H9B1); experiment: Inhibition of GLP (unknown origin) at 1 to 10 uM; conditions: dose 1-10 µM; outline: as §1
[31] = target: N-lysine methyltransferase SMYD2 (Homo sapiens) (UniProt Q9NRG4); experiment: Inhibition of SMYD2 (unknown origin) at 1 to 10 uM; conditions: dose 1-10 µM; outline: as §1
[32] = target: N-lysine methyltransferase KMT5A (Homo sapiens) (UniProt Q9NQR1); experiment: Inhibition of SETD8 (unknown origin) at 1 to 10 uM; conditions: dose 1-10 µM; outline: as §1
[33] = target: Histone-lysine N-methyltransferase NSD3 (Homo sapiens) (UniProt Q9BZ95); experiment: Inhibition of NSD3 (unknown origin) at 1 to 10 uM; conditions: dose 1-10 µM; outline: as §1
[34] = target: Histone-lysine N-methyltransferase PRDM9 (Homo sapiens) (UniProt Q9NQV7); experiment: Inhibition of PRDM9 (unknown origin) at 1 to 10 uM; conditions: dose 1-10 µM; outline: as §1
HEK293T [35] = experiment: Inhibition of FLAG-tagged PRMT6 V86K/D88A mutant (unknown origin) expressed in HEK293T assessed as reduction in H3R2me2a level measured after 20 hrs by SDS gel electrophoresis relative to control; type: cell-based; conditions: Homo sapiens
Outline: (§3)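 HEK293T cells were grown in DMEM with 10% FBS and penicillin/streptomycin. The next day they were transfected with FLAG-PRMT6 or the V86K/D88A mutant (1 μg DNA per well). After 4 h, medium was replaced with titrated compound for 20 h. Cells were lysed in benzonase-containing buffer, SDS was added to 1%, and lysates were western blotted for H3R2me2a or H4R3me2a, total H3/H4 and FLAG, with infrared detection at 800/700 nm.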

HEK-293T [36] = experiment: Cytotoxicity against HEK293T cells at up to 10 uM measured after 3 days by CCK8 assay; type: cell-based; conditions: human, 72 h, time 3 day; outline: as §2
HEK293T [37] = experiment: Inhibition of FLAG-tagged PRMT6 V86K/D88A mutant (unknown origin) expressed in HEK293T assessed as reduction in H4R3me2a level measured after 20 hrs by SDS gel electrophoresis relative to control; type: cell-based; conditions: Homo sapiens; outline: as §3
[38] = Inhibition of PRMT6 mutant 17 (unknown origin) using biotinylated H4(1 to 24) peptide as substrate preincubated for 20 mins in presence of [3H]SAM followed by substrate addition by scintillation proximity assay; design: species or system Homo sapiens
[39] = Inhibition of PRMT6 mutant 20 (unknown origin) using biotinylated H4(1 to 24) peptide as substrate preincubated for 20 mins in presence of [3H]SAM followed by substrate addition by scintillation proximity assay; design: species or system Homo sapiens
[40] = Inhibition of PRMT6 mutant 19 (unknown origin) using biotinylated H4(1 to 24) peptide as substrate preincubated for 20 mins in presence of [3H]SAM followed by substrate addition by scintillation proximity assay; design: species or system Homo sapiens

Sequence of Histone-lysine N-methyltransferase SETD7 (Homo sapiens) (Q8WTS6 whole entry): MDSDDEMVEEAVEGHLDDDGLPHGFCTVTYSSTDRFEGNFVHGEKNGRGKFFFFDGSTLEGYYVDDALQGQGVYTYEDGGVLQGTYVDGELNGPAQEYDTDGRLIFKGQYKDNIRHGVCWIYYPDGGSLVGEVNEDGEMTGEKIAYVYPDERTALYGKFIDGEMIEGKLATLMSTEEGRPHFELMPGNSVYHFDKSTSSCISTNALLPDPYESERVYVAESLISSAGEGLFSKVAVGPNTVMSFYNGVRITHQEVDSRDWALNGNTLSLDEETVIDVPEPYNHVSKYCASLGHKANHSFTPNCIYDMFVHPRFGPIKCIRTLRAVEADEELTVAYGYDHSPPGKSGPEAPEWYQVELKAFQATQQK

CNCCN1CCC(OCc2ccccc2)CC1
0.034 µM: IC50 [1]

Cc1cc(C)cc([C@H]2c3cc(C)ccc3NC(=O)CN2C(=O)c2ccc(Br)s2)c1
Non-Toxic: Activity (MCF7) | Activity (PNT2)
Toxic: Activity (HEK-293T [27])
inactive: inhibition [2] | inhibition [3] | inhibition [4] | inhibition [5] | inhibition [6] | inhibition [7] | inhibition [8] | inhibition [9] | inhibition [10] | inhibition [11] | inhibition [12] | inhibition [13] | inhibition [14] | inhibition [15] | inhibition [16] | inhibition [17] | inhibition [18] | inhibition [19] | inhibition [20] | inhibition [21] | inhibition [22] | inhibition [23] | inhibition [24] | inhibition [25] | inhibition [26] | inhibition [28] | inhibition [29] | inhibition [30] | inhibition [31] | inhibition [32] | inhibition [33] | inhibition [34]

Cc1cc(C)cc([C@@H]2c3cc(C)ccc3NC(=O)CN2C(=O)c2ccc(Br)s2)c1
100%: inhibition (HEK293T [35]) | inhibition (HEK293T [37])
Non-Toxic: Activity (MCF7) | Activity (PNT2) | Activity (HEK-293T [36])
inactive: inhibition [2] | inhibition [3] | inhibition [4] | inhibition [5] | inhibition [6] | inhibition [7] | inhibition [8] | inhibition [9] | inhibition [10] | inhibition [11] | inhibition [12] | inhibition [13] | inhibition [14] | inhibition [15] | inhibition [16] | inhibition [17] | inhibition [18] | inhibition [19] | inhibition [20] | inhibition [21] | inhibition [22] | inhibition [23] | inhibition [24] | inhibition [25] | inhibition [26] | inhibition [28] | inhibition [29] | inhibition [30] | inhibition [31] | inhibition [32] | inhibition [33] | inhibition [34]

Cc1ccc2c(c1)[C@@H](c1ccc(F)cc1)N(C(=O)c1ccc(Br)o1)CC(=O)N2
17 µM: IC50 [40]
41 µM: IC50 [39]
46 µM: IC50 [38]
